Measurements gathered from unrelated publications.
Lines come from different studies, so protocols differ.
Organism: Staphylococcus aureus
Read-out: microbial growth

| Compound | technique | strain | time | setting | MIC |
| --- | --- | --- | --- | --- | --- |
| CN[C@H](CC(C)C)C(=O)N[C@H]1C(=O)N[C@@H](CC(N)=O)C(=O)N[C@H]2C(=O)N[C@H]3C(=O)N[C@H](C(=O)N[C@H](C(=O)O)c4cc(O)cc(O)c4-c4cc3ccc4O)[C@H](O)c3ccc(c(Cl)c3)Oc3cc2cc(c3O[C@@H]2O[C@H](CO)[C@@H](O)[C@H](O)[C@H]2O[C@H]2C[C@](C)(N)[C@H](O)[C@H](C)O2)Oc2ccc(cc2Cl)[C@H]1O | broth dilution | ATCC43300 |  |  | 1.96 µg/mL |
| Cc1ccc2cccc(C(=O)O)c2c1 |  |  |  |  | > 128 µg/mL |
| CCCCCCC#Cc1cncc(-c2nnc(SCc3ccc([N+](=O)[O-])o3)n2C)c1 |  | MRSA |  | drug-resistant strain | ≥ 20 µg/mL |
| CC(C)Oc1c(NC(=O)c2ccc(NC(=O)[C@H](CC(N)=O)NC(=O)c3ccc(NC(=O)c4cccc(N)c4)cc3)cc2)ccc(C(=O)Nc2ccc(C(=O)O)cc2)c1O |  | ATCC29213 |  |  | > 64 µg/mL |
| CC(=O)c1c(C)c2cnc(Nc3ccc(N4CCNCC4)cn3)nc2n(C2CCCC2)c1=O |  | NCTC8325 |  |  | > 30 µM |
| Cn1cc(NC(=O)C(CC(N)=O)NC(=O)c2ccc(NC(=O)c3ccc(C#N)cc3)cc2)cc1-c1nc2ccc(C(=O)Nc3ccc(C(=O)O)cc3)c(O)c2[nH]1 (stereo not drawn) |  | ATCC29213 |  |  | > 64 µg/mL |
| O=C(Cc1ccc(O)c(O)c1)NCCCCCCCC[P+](c1ccccc1)(c1ccccc1)c1ccccc1.[Br-] | broth dilution | ATCC43300 MRSA | 18 h |  | > 32 µg/mL |
| CNC(=O)c1cc(Oc2ccc(NC(=O)Nc3c(C)cccc3Cl)cc2)ccn1 |  | NCTC8325 |  |  | > 100 µM |
| C/C=C(\C)c1cc(OC(=O)c2c(C)c(Cl)c(O)c(Cl)c2O)c(C)c(O)c1C(=O)O | broth dilution | MRSA |  |  | 64 µg/mL |
| Cc1ccc2nc(-c3ccc(Cl)c(Cl)c3)n(Cc3ccccc3)c2c1 | broth dilution | ATCC29213 MSSA |  |  | 32 µg/mL |
| CCc1cccc(CC)c1NC(=O)N1Cc2[nH]nc(NC(=O)c3ccc(N4CCN(C)CC4)cc3)c2C1 |  | NCTC8325 |  |  | > 30 µM |
| CO[C@H]1[C@H](O[C@H]([C@H]2O[C@@H](n3ccc(=O)[nH]c3=O)[C@H](O)[C@@H]2O)[C@H](NCCCNC(=O)[C@@H](NC(=O)[C@@H](NC(=O)N[C@H](C(=O)O)C(C)C)[C@@H]2CCNC(=N)N2)[C@@H](O)C(C)C)C(=O)O)O[C@H](CN)[C@H]1O |  | NEWMAN |  |  | > 32 µg/mL |
| Cc1cc(=O)[nH]n1C(=O)c1ccc(-n2c(C)ccc2C)cc1 | broth dilution | ATCC11632 | 18 h |  | 125 µg/mL |
| Cn1cc(-c2ccc3nnc(C(F)(F)c4ccc5ncccc5c4)n3n2)cn1 |  | NCTC8325 |  |  | > 30 µM |
| CC[C@H]1OC(=O)[C@H](C)[C@@H](O[C@H]2C[C@@](C)(OC)[C@@H](O)[C@H](C)O2)[C@H](C)[C@@H](O[C@@H]2O[C@H](C)C[C@H](N(C)C)[C@H]2O)[C@](C)(O)C[C@@H](C)C(=O)[C@H](C)[C@@H](O)[C@]1(C)O | broth dilution | 25923 |  |  | 0.59 µM |
| O=C1NC(=O)[C@@H](c2cn3c4c(cccc24)CCC3)[C@@H]1c1c[nH]c2ccccc12 |  | NCTC8325 |  |  | > 30 µM |
| Fc1ccc(NCc2ccc(Oc3ccccn3)cc2)cc1 |  |  |  |  | 1.8 µg/mL |
| Cc1nc(N)sc1-c1ccnc(Nc2ccc(N3CCOCC3)cc2)n1 |  | NCTC8325 |  |  | > 30 µM |
| COc1ccc(-c2nc3ccc(C)cc3[nH]2)cc1OC | broth dilution | ATCC29213 MSSA |  |  | 128 µg/mL |
| O=C(Nc1ccc2c(c1)OC(F)(F)O2)NC12CC3CC(CC(C3)C1)C2 |  | NCTC8325 |  |  | > 100 µM |
| CC1(C)S[C@@H]2[C@H](NC(=O)[C@H](N)c3ccccc3)C(=O)N2[C@H]1C(=O)O | broth dilution | CCARM3090 |  |  | 16 µg/mL |
